Experimental data as given in ChEMBL document CHEMBL2062420, “Triazole Appending Agent (TAAG): A New Synthon for Preparing Iodine-Based Molecular Imaging and Radiotherapy Agents” (ACS Med Chem Lett, 2012).

Legend:
[1] = Lipophilicity, log D of the compound at pH 7.4; type: physicochemical; conditions: buffer
Urinary bladder [2] = test: Drug uptake in NCr nude mouse bladder xenografted with human LNCAP cells at 37 MBq, iv measured 2 hrs post injection by gamma counting; type: ADME, organism-based; conditions: in vivo
Procedure, shortened: (§1)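 Male NCr nude mice bearing LNCap tumours (PSMA-expressing) received 37 MBq of the radioiodinated PSMA-TAAG conjugate via the tail vein. Distribution was followed by scintigraphic imaging at 2 h and 24 h post-injection, with a fused scintigraphic-CT image taken at 23 h.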

Thyroid gland [3] = test: Drug uptake in NCr nude mouse thyroid xenografted with human LNCAP cells at 37 MBq, iv measured 24 hrs post injection by gamma counting; type: ADME, organism-based; conditions: in vivo; procedure, shortened: as §1
Kidney [4] = test: Drug uptake in NCr nude mouse kidney xenografted with human LNCAP cells at 37 MBq, iv measured 2 hrs post injection by gamma counting; type: ADME, organism-based; conditions: in vivo; procedure, shortened: as §1
[5] = Drug uptake in NCr nude mouse tumor xenografted with human LNCAP cells at 0.63 MBq, iv measured 23 hrs post injection by gamma counting; type: ADME, organism-based, Neoplasm; conditions: in vivo
Thyroid gland [6] = test: Drug uptake in NCr nude mouse thyroid xenografted with human LNCAP cells at 0.63 MBq, iv measured 23 hrs post injection by gamma counting; type: ADME, organism-based; conditions: in vivo
[7] = Drug uptake in NCr nude mouse tumor xenografted with human LNCAP cells at 37 MBq, iv measured 2 hrs post injection by gamma counting; type: ADME, organism-based, Neoplasm; conditions: in vivo; procedure, shortened: as §1
[8] = Drug uptake in NCr nude mouse tumor xenografted with human LNCAP cells at 37 MBq, iv measured 24 hrs post injection by gamma counting; type: ADME, organism-based, Neoplasm; conditions: in vivo; procedure, shortened: as §1
[9] = Drug uptake in NCr nude mouse tumor xenografted with human LNCAP cells measured 1 hr post injection in presence of PSMA inhibition PMPA; type: ADME, Neoplasm; conditions: tumor (human LNCaP xenograft), with PMPA (PSMA inhibitor), amount not stated, read-out: Drug uptake
[10] = Drug uptake in NCr nude mouse tumor xenografted with human LNCAP cells at 0.63 MBq, iv measured 1 hrs post injection by gamma counting; type: ADME, organism-based, Neoplasm; conditions: in vivo
Mus musculus [11] = test: Biodistribution in Balb/c mouse skeletal muscle at 1.37 MBq, iv up to 30 mins by gamma counter; type: ADME, organism-based, Muscle tissue; conditions: in vivo, 0.5 h
[12] = Stability of the compound in PBS at pH 7.4 after 48 hrs; type: physicochemical; conditions: buffer, pH 7.4, 48 h
Liver = test: Biodistribution in Balb/c mouse liver at 1.37 MBq, iv up to 30 mins by gamma counter; type: ADME, organism-based; conditions: in vivo, 0.5 h
Spleen = test: Biodistribution in Balb/c mouse spleen at 1.37 MBq, iv up to 30 mins by gamma counter; type: ADME, organism-based; conditions: in vivo, 0.5 h
Stomach = test: Biodistribution in Balb/c mouse stomach at 1.37 MBq, iv up to 30 mins by gamma counter; type: ADME, organism-based; conditions: in vivo, 0.5 h
Heart = test: Biodistribution in Balb/c mouse heart at 1.37 MBq, iv up to 30 mins by gamma counter; type: ADME, organism-based; conditions: in vivo, 0.5 h
Urinary bladder [13] = test: Biodistribution in Balb/c mouse bladder at 1.37 MBq, iv up to 30 mins by gamma counter; type: ADME, organism-based; conditions: in vivo, 0.5 h
Thyroid gland [14] = test: Biodistribution in Balb/c mouse thyroid at 1.37 MBq, iv up to 30 mins by gamma counter; type: ADME, organism-based; conditions: in vivo, 0.5 h
Bone = test: Biodistribution in Balb/c mouse bone at 1.37 MBq, iv up to 30 mins by gamma counter; type: ADME, organism-based, Bone element; conditions: in vivo, 0.5 h
Mus musculus [15] = test: Biodistribution in Balb/c mouse adrenals at 1.37 MBq, iv up to 30 mins by gamma counter; type: ADME, organism-based, Adrenal tissue; conditions: in vivo, 0.5 h
[16] = Stability in PBS at pH 7.4 assessed as deiodination of compound after 48 hrs; type: physicochemical; conditions: buffer, pH 7.4, 48 h
Lung = test: Biodistribution in Balb/c mouse lungs at 1.37 MBq, iv up to 30 mins by gamma counter; type: ADME, organism-based; conditions: in vivo, 0.5 h
Mus musculus [17] = test: Biodistribution in Balb/c mouse large intestine at 1.37 MBq, iv up to 30 mins by gamma counter; type: ADME, organism-based; conditions: in vivo, 0.5 h
Mus musculus [18] = test: Biodistribution in Balb/c mouse small intestine at 1.37 MBq, iv up to 30 mins by gamma counter; type: ADME, organism-based; conditions: in vivo, 0.5 h
Kidney [19] = test: Biodistribution in Balb/c mouse kidneys at 1.37 MBq, iv up to 30 mins by gamma counter; type: ADME, organism-based; conditions: in vivo, 0.5 h
Blood = test: Biodistribution in Balb/c mouse blood at 1.37 MBq, iv up to 30 mins by gamma counter; type: ADME, organism-based; conditions: in vivo, 0.5 h
Brain = test: Biodistribution in Balb/c mouse brain at 1.37 MBq, iv up to 30 mins by gamma counter; type: ADME, organism-based; conditions: in vivo, 0.5 h

O=C(O)c1ccc(I)cc1
logD [1]: 0.07

O=C(O)CC[C@H](NC(=O)N[C@@H](CCCCNC(=O)Cn1cc([123I])nn1)C(=O)O)C(=O)O
Drug uptake (Urinary bladder [2]): Active | logD [1]: -3.23 | Drug uptake (Thyroid gland [3]): Active | Drug uptake (Kidney [4]): Active | Drug uptake [5]: 15 % ID/g | Drug uptake (Thyroid gland [6]): 10 % ID/g | Drug uptake [7]: Active | Drug uptake [8]: Active | tissue uptake at 1 h [9]: < 2 %ID/g | Drug uptake [10]: 20 % ID/g

O=C(O)Cn1cc([123I])nn1
Drug uptake (Mus musculus [11]): Not Active | Stability [12]: Stable | Drug uptake (Liver): Not Active | Drug uptake (Spleen): Not Active | Drug uptake (Stomach): Not Active | Drug uptake (Heart): Not Active | Drug uptake (Urinary bladder [13]): Active | logD [1]: -2.58 | Drug uptake (Thyroid gland [14]): Not Active | Drug uptake (Bone): Not Active | Drug uptake (Mus musculus [15]): Not Active | Stability [16]: Stable | Drug uptake (Lung): Not Active | Drug uptake (Mus musculus [17]): Not Active | Drug uptake (Mus musculus [18]): Not Active | Drug uptake (Kidney [19]): Not Active | Drug uptake (Blood): Not Active | Drug uptake (Brain): Not Active
